# Data as given in PubChem BioAssay AID652250 (Vanderbilt Specialized Chemistry Center, 2013).
# Active and inactive are the calls of the source.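 The calls were made as follows: active = compounds leaving under half of the peptide-driven platelet calcium rise; inactive = the rest.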
# Molecular target: Proteinase-activated receptor 4 (Homo sapiens) (UniProt Q96RI0)
# Experiment: PAR4 antagonists in human platelets, cell-based, single concentration, washed platelets, Fluo4 calcium (AID 652250)
# Conditions: PAR4-AP calcium Fluo4 fluorescence
# In short: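 Assay system: Fluo4-AM-loaded washed human platelets / Quantity: 10^8 platelets/mL / Detection: fluorescence at 480/540 nm, 1 s intervals / Also added: 80 µM PAR4-AP / Benchmarks: PAR4-AP-stimulated DMSO control (100%) / Replicates: triplicate wells / Read-out: peak minus basal RFU as % of per-donor DMSO control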
# Proteinase-activated receptor 4 (Homo sapiens), sequence (Q96RI0 whole entry, looked up): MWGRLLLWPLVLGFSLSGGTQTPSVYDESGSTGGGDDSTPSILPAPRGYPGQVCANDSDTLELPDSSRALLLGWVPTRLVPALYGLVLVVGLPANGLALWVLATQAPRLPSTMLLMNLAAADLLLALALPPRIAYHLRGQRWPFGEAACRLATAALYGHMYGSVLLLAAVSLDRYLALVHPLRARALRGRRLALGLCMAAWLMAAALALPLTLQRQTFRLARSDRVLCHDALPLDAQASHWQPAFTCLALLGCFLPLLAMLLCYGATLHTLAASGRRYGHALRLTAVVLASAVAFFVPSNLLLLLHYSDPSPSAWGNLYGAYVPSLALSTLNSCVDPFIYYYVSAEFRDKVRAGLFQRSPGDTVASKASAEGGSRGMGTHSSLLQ
row,SMILES,IC50 [µM]
1,COc1ccc(-c2cn(Cc3cccc(S(C)(=O)=O)c3)c3ccccc23)cn1,10
2,COc1ccc(-c2cn(Cc3cccc(Br)c3)c3ccccc23)cn1,5.27

# Same assay, conditions: PAR4-AP calcium Fluo4 fluorescence, at 10 µM, stronger effect = lower value
row,SMILES,% of max PAR4-AP calcium response
1,COc1ccccc1OCCCn1cc(C(=O)C(F)(F)F)c2ccccc21,inactive
2,O=C(c1cn(Cc2ccccc2Cl)c2ccccc12)C(F)(F)F,inactive
3,Cn1cnnc1SCC(=O)n1c2c(c3ccccc31)CCCC2,inactive
4,Fc1ccc(OCCn2cc(C(=S)N3CCCCC3)c3ccccc32)cc1,inactive
5,Cc1ccc2c(c1)c1c3n2CCN(C(=O)CN2CCN(C(=O)c4ccco4)CC2)C3CCC1 (stereo not given),inactive
6,CCn1ccc(C(=O)NC2CCCCC2)n1,inactive
7,COc1ccc(Nc2ncnc3c2c(-c2ccccc2)cn3-c2ccc(Br)cc2)cc1OC,38.7%
8,COc1ccc(-c2cn(Cc3cccc(-c4ccsc4)c3)c3ccccc23)cn1,inactive
9,O=C(Cn1cc(C(=O)C(F)(F)F)c2cc(Br)ccc21)N1CCCCC1,inactive
10,CC(C)COc1ccc(-c2cn(Cc3ccccc3)c3ccccc23)cc1,inactive
11,O=C(c1cn(CCCOc2ccccc2)c2ccccc12)C(F)(F)F,inactive
12,O=C(CN1CCOCC1)n1c2c(c3ccccc31)CCCC2,inactive
13,S=C(c1cn(CCOc2ccccc2)c2ccccc12)N1CCCC1,inactive
14,COc1ccc2c(c1)c(C(=O)CNc1nc(C)cs1)c(C)n2C,inactive
15,CCn1c(C(=O)O)c(CC(=O)N(C)c2ccc(F)cc2)c2ccccc21,inactive
16,O=C(Cn1cc(C(=O)C(F)(F)F)c2ccccc21)NC1CCCCCC1,inactive

row,SMILES,% of max PAR4-AP calcium response
1,Cc1cccc(NC(=O)Cn2cc(C(=O)C(F)(F)F)c3ccccc32)c1,inactive
2,Cc1ccc(OCCn2cc(C(=S)N3CCOCC3)c3ccccc32)cc1,inactive
3,c1ccc(Cn2cc(CN3CCN(c4ccccc4)CC3)c3ccccc32)cc1,inactive
4,Cc1cc(C)nc(SCC(=O)n2c(C)c(C)c3ccccc32)n1,inactive
5,CC(C)Oc1ccc(-c2cn(Cc3ccccc3)c3ccccc23)cc1,inactive
6,Cc1nn(-c2ccccc2)c2[nH]c(C(F)(F)F)cc(=O)c12,inactive
7,Cc1c(C)n(CC(O)CNCc2ccccc2)c2ccccc12 (stereo not given),inactive
8,COc1cc(Nc2ncnc3c2c(-c2ccccc2)cn3-c2ccccc2)cc(OC)c1OC,inactive
9,COc1ccc(C(C[N+](=O)[O-])c2c(-c3ccccc3)n(C)c3ccccc23)cc1 (stereo not given),inactive
10,Cc1ccc(-n2nc(C(=O)N3CCC(C#N)CC3)c3c4ccccc4n(C)c3c2=O)cc1,inactive
11,OC(CNCc1ccccc1)Cn1c2c(c3ccccc31)CCCC2 (stereo not given),inactive
12,FC(F)(F)c1cccc(-n2cc(-c3ccccc3)c3c(NC4CCCC4)ncnc32)c1,inactive
13,CN(C)c1ccc(/C=N/NC(=O)c2ccn(Cc3ccc(Cl)cc3)n2)cc1,inactive
14,CCn1ccc(C(=O)Nc2ccc(C(F)(F)F)cc2Cl)n1,inactive
15,COc1ccc2c(c1)c(C(C)=O)c(C)n2-c1cccc(Br)c1,inactive
16,S=C(c1cn(Cc2ccc(Cl)cc2)c2ccccc12)N1CCCC1,inactive

# Second part, the compound after the results:
row,% of max PAR4-AP calcium response,SMILES
1,inactive,O=C(N/N=C/c1ccncc1)c1ccn(Cc2ccc(Cl)cc2Cl)n1
2,inactive,COc1ccc(-n2nc(C(=O)Nc3cccc(C)n3)c3c4ccccc4n(C)c3c2=O)cc1Cl
3,inactive,NC(=O)C1CCN(c2ncnc3c2c(-c2ccccc2)cn3-c2ccc(Cl)cc2)CC1
4,inactive,OCCCNc1ncnc2c1c(-c1ccccc1)cn2-c1cccc(Cl)c1
5,inactive,OCCc1c(-c2ccccc2)n(Cc2ccccc2)c2ccccc12
6,inactive,Cc1ccc(-n2cc(-c3ccccc3)c3c(NCC4CCCO4)ncnc32)cc1Cl (stereo not given)
7,inactive,O=C(N/N=C/c1cccc2cccnc12)c1ccn(Cc2ccc(Cl)cc2)n1
8,inactive,OCc1cn(Cc2ccc(Cl)c(Cl)c2)c2ccccc12
9,inactive,CCc1cc(C(=O)Cc2cnn(-c3ccccc3)c2)c(O)cc1O
10,inactive,COc1ncc(-c2cn(Cc3ccccc3)c3ccccc23)cn1
11,inactive,O=C(c1ccccc1F)n1c2c(c3ccccc31)CCCC2
12,inactive,CNc1ccccc1-n1ccc(-c2ccccc2)n1
13,inactive,O=C(c1ccn(C(=O)c2cccc(Cl)c2)n1)N1CCOCC1
14,inactive,Cc1cc(-c2cn(Cc3ccccc3)c3ccccc23)cnc1F
15,inactive,Fc1ccc(-c2cn(Cc3ccccc3)c3ccccc23)c(F)n1
16,inactive,CC(=O)n1cc(-c2ccncc2)c2ccccc21
17,inactive,Clc1ccc(-n2cc(-c3ccccc3)c3c(NCc4cccs4)ncnc32)cc1
18,inactive,COc1cc(OC)cc(-c2cn(Cc3ccccc3)c3ccccc23)c1

row,% of max PAR4-AP calcium response,SMILES
1,inactive,O=C(c1ccccc1)n1cc(-c2nc3cc(Cl)ccc3o2)cn1
2,inactive,CC(C)Sc1ncnc2c1c(-c1ccccc1)cn2-c1cccc(F)c1
3,inactive,OCc1cn(Cc2ccccc2Cl)c2ccccc12
4,inactive,Clc1ccccc1CNc1ncnc2c1c(-c1ccccc1)cn2-c1ccccc1
5,inactive,CCn1c(COC)c(-c2ccccc2)c2cc([N+](=O)[O-])ccc21
6,inactive,O=C(Cn1cc(CO)c2ccccc21)Nc1ccccc1
7,inactive,CN(C)c1ccc(-c2cn(Cc3ccccc3)c3ccccc23)cn1
8,inactive,O=C(Cn1cc(CO)c2ccccc21)Nc1ccc(Cl)cc1
9,inactive,O=C(N/N=C/c1c[nH]c2ccccc12)c1ccn(Cc2ccc(Cl)cc2)n1
10,inactive,Cc1ccc(-n2cc(-c3ccccc3)c3c(N4CC(C)OC(C)C4)ncnc32)cc1 (stereo not given)
11,inactive,Cc1ccc(-n2cc(-c3ccccc3)c3c(N4CCCC4)ncnc32)cc1
12,inactive,Cc1ccc(-n2cc(-c3ccccc3)c3c(N4CCCC4)ncnc32)cc1Cl
13,inactive,CC(C)NC(=O)CCc1cn(Cc2ccccc2)c2ccccc12
14,inactive,Cc1cc(F)ncc1-c1cn(Cc2ccccc2)c2ccccc12
15,inactive,c1ccc(Cn2cc(-c3cncnc3)c3ccccc32)cc1
16,inactive,OCCc1cn(-c2ccccc2)c2ccccc12
17,inactive,Cn1cc(CC(=O)NCC2COc3ccccc3O2)c2ccccc21 (stereo not given)
18,inactive,CSc1ccc(-c2cn(Cc3ccccc3)c3ccccc23)cn1
